TNF death inh: TNF-alpha cell death inhibition in Jurkat FADD-/- cells; Jurkat FADD-/- TNF necroptosis rescue, ATP luminescence, 24 h; 0 = TNF only, 100 = no-TNF cells; activation (protection from cell death), % at 10 µM; hit rate 0.068% among 220,000;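 active means activation, meaning protection from cell death, of at least 50% relative to plate controls; inactive means activation below 50%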;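 further: necroptosis triggered by 40 ng/mL TNF-alpha added together with compound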
RBBP9 inhibitor: inhibitors of human serine hydrolase RBBP9 | hit rate 0.2% among 220,000 | inhibition, % at 7.94 µM | AID 1515 | recombinant RBBP9, FP-Rh probe fluorescence polarization | O75884;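 active means inhibition above the campaign mean of all tested compounds plus 3 SD, cut at about 14% in these data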
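Test system – recombinant human RBBP9 · Input – RBBP9 2.5 µM in dispensing solution, pre-mixing · Medium – Tris buffer pH 8.0, NaCl, Pluronic · Schedule – preincubation 30 min plus labeling 45 min at 25 °C · Measured by – fluorescence polarization · Measure – % inhibition · Controls – DMSO and no-protein wells · Replicates – one well per compound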
zVAD death inh: blocks zVAD induced death of L929 cells | L929 zVAD necroptosis rescue, ATP luminescence, 24 h; with zVAD 60 µM | viability rescue, % at 10 µM | hit rate 0.38% among 220,000;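 active means activation, scaled between plate controls, above about 75%, limit read from the data; inactive means activation under that limit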
M18AAP inhibitor: PfM18AAP enzyme inhibition; inhibition, % at 7.35 µM; recombinant PfM18AAP, H-Glu-NHMec fluorogenic cleavage; hit rate 1.2% among 290,000;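 active means inhibition above the campaign mean inhibition over all tested compounds plus 3 SD, cut at about 28% in these data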
Wee1 degr inh: blocks degradation of human Wee1 kinase; P30291; HeLa Luc-Wee1K328M stability, luciferase luminescence; 100% = proteasome inhibitor MG132 effect; reporter increase, % at 5 µM; hit rate 1.2% among 220,000;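 active means activation above the mean of all tested compounds plus 3 SD, set per screening run, cut at about 8.8% in these data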;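 further: cells exposed to compound for 20 h before luminescence read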
Target sequence (P30291 whole entry K328M): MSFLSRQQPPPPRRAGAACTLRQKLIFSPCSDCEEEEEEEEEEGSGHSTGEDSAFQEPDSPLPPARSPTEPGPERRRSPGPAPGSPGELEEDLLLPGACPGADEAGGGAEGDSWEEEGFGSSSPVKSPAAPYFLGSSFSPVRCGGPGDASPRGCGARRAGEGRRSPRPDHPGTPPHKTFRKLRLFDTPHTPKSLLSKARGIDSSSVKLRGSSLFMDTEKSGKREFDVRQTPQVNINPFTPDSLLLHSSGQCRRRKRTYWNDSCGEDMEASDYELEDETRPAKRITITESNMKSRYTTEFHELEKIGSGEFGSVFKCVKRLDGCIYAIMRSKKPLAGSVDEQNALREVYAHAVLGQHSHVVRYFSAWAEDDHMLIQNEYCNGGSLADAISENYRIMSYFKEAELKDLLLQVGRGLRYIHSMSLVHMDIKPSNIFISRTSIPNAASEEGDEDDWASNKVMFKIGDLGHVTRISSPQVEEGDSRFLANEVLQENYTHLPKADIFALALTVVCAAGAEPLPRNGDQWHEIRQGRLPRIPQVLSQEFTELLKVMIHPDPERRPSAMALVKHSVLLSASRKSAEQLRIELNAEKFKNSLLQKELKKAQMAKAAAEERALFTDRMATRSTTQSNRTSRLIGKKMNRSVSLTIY
p97 ATPase inh: inhibitors of human p97 ATPase; inhibition, % at 8 µM; AID 1481; hit rate 0.42% among 220,000; recombinant p97 ATPase, Kinase-Glo ATP luminescence, 3 h; P55072; in the data active means inhibition above about 15%
Wee1 degr conf: human Wee1 degradation inhibition, confirmation. HeLa Luc-Wee1K328M degradation, luminescence; vehicle 0%, proteasome-blocked wells 100%. shares compounds with Wee1 degr inh. activation, % at 5 µM. hit rate 4% among 1,100; in the data active means activation above about 8.9%
Each line names hits and unclear results; the compound was inactive in the other large screens (follow-up assays come after a bar, where shown). The list is not random: actives were taken first. Their share in the collection is about 2.7%.

Cc1ccc(F)c(NC(=O)c2ccc(Cn3cc(Cl)cn3)cc2)c1	Wee1 degr inh 12 | Wee1 degr conf inactive
O=S(=O)(O/N=C1\CCCc2ccccc21)c1ccccc1	none
C=CCn1c(N)c(C(=O)Nc2ccccc2)c2nc3ccccc3nc21	Wee1 degr inh 15 | Wee1 degr conf inactive
Cc1ccc(/C=C2\SC(N3CCN(C(c4ccccc4)c4ccccc4)CC3)=NC2=O)o1	none
O=C(COc1ccc(C(=O)c2ccc(F)cc2)cc1)NCc1ccc(F)cc1	Wee1 degr inh 11 | Wee1 degr conf 14
Cc1csc2sc(-c3ccnc(SCC(=O)NCc4ccccc4)n3)c(C)c12	Wee1 degr inh 14 | Wee1 degr conf 22
CCN(CC)CCCC(C)NC(=O)c1ccc(C(F)(F)F)cc1 (centres undefined)	none
CC1=NCCN1CCNC(=O)Nc1ccc(C(C)(C)C)cc1	Wee1 degr inh 15 | Wee1 degr conf inactive
COc1ccc(CNC(=O)COc2ccc(C(=O)c3ccc(F)cc3)cc2)cc1	none
Cc1[nH]c(C)c(S(=O)(=O)Nc2cccc(Cl)c2C)c1C(=O)N1CCCCC1	none (no result: TNF death inh, RBBP9 inhibitor, zVAD death inh, Wee1 degr inh, p97 ATPase inh)
Cc1c(NC(=O)C(C)OC(=O)c2cccs2)c(=O)n(-c2ccccc2)n1C (centres undefined)	Wee1 degr inh 30 | Wee1 degr conf inactive
CCCCNC(=O)NS(=O)(=O)c1ccc(NC(=O)CCC(=O)c2cccs2)cc1	none (no result: TNF death inh, RBBP9 inhibitor, zVAD death inh, Wee1 degr inh, p97 ATPase inh)
O=C1CC(N2CCCCCC2)C(=O)N1c1ccc2c(c1)OCO2 (centres undefined)	none
O=C(NCCCN1CCCCC1)c1ccc(CS(=O)c2ccc(F)cc2)o1 (centres undefined)	none (no result: TNF death inh, RBBP9 inhibitor, zVAD death inh, Wee1 degr inh, p97 ATPase inh)
COc1cc(NC(=O)Cn2ccsc2=N)cc(OC)c1	Wee1 degr inh 13 | Wee1 degr conf inactive
O=C(CCC(=O)Nc1nnc(C2CCCCC2)s1)NCC1CCCO1 (centres undefined)	Wee1 degr inh 16 | Wee1 degr conf inactive
O=C(NCC(O)CN1CCOCC1)c1ccc([N+](=O)[O-])cc1 (centres undefined)	none
Cc1ccc(C2=NN(S(C)(=O)=O)C(c3cccs3)C2)cc1 (centres undefined)	Wee1 degr inh 11 | Wee1 degr conf inactive
COc1ccc2c(=O)c(-c3ccccc3)coc2c1	Wee1 degr inh 9.9 | Wee1 degr conf inactive
C/C(O)=C(/C#N)c1nc2ccccc2[nH]1	none
CC(Sc1ccsc1[N+](=O)[O-])C(=O)NCCc1ccc(Cl)cc1 (centres undefined)	none
CCOC(=O)c1c2n(c3ccc(O)cc13)CCC2	Wee1 degr inh 11 | Wee1 degr conf inactive
CCOC(=O)c1c(Nc2ccccc2OCCOC)n[nH]c1C	Wee1 degr inh 11 | Wee1 degr conf inactive
CC(C)(C)c1ccc(/C=N/NC(=S)NCc2ccccc2)cc1	Wee1 degr inh 17 | Wee1 degr conf inactive
COc1ccc(Br)cc1CNC(=O)CCCc1cn(C)c2ccccc12	Wee1 degr inh 11 (no result: zVAD death inh) | Wee1 degr conf inactive
Cc1ccn2cc(-c3ccc(NC(=O)c4ccco4)cc3)nc2c1	none
Cc1ccc(NC(=O)COc2ccccc2C=O)cc1Cl	Wee1 degr inh 16 | Wee1 degr conf inactive
O=C(CSc1nnc(-c2cccnc2)o1)N1CCCCC1	none (no result: TNF death inh, RBBP9 inhibitor, zVAD death inh, Wee1 degr inh, p97 ATPase inh)
Cc1ccccc1OCC(=O)NNC(=O)CSc1nc(N)cc(N)n1	none
O=C(O)Cc1ccc(NC(=O)CCN2C(=O)c3ccc([N+](=O)[O-])cc3C2=O)cc1	Wee1 degr inh 15 | Wee1 degr conf inactive
CC1CN=C(NC(=O)c2cccc([N+](=O)[O-])c2)S1 (centres undefined)	none (no result: TNF death inh, RBBP9 inhibitor, zVAD death inh, Wee1 degr inh, p97 ATPase inh)
O=S(=O)(Nc1ncccn1)c1ccc(Cl)cc1	none (no result: TNF death inh, RBBP9 inhibitor, zVAD death inh, Wee1 degr inh, p97 ATPase inh)
CSc1cccc(NC(=O)Nc2ccccc2)c1	none
Fc1cccc(CSc2nc3ncc(Cl)cc3[nH]2)c1	Wee1 degr inh 11 | Wee1 degr conf inactive
COc1ccc(/C(C)=N/NC(=S)NCCc2ccccc2)c(O)c1	none (no result: TNF death inh, RBBP9 inhibitor, zVAD death inh, Wee1 degr inh, p97 ATPase inh)
Cn1nccc1C(=O)Nc1sc2c(c1C(N)=O)CCCC2	none
CC(=O)Nc1ccc(S(=O)(=O)NCc2ccncc2)cc1	Wee1 degr inh 12 | Wee1 degr conf inactive
O=C(O)CCC(=O)N1N=C(c2ccccc2)CC1c1ccc2nccnc2c1 (centres undefined)	Wee1 degr inh 13 | Wee1 degr conf inactive
CC(C)c1nnc(SCC(=O)NCc2ccc3c(c2)OCO3)n1C	Wee1 degr inh 12 | Wee1 degr conf inactive
CCc1ccc2[nH]c(=O)c(CN(Cc3ccccc3)Cc3nnnn3Cc3ccco3)cc2c1	none
CCOC(=O)Cn1c(=NC(=O)CSC(C)=O)sc2ccccc21	Wee1 degr inh 16 | Wee1 degr conf inactive
O=C(NCCc1ccccc1F)c1cccc2cccnc12	none (no result: TNF death inh, RBBP9 inhibitor, zVAD death inh, Wee1 degr inh, p97 ATPase inh)
COCCNC(=O)C(c1ccc(C)cc1)N(C(=O)CCC(=O)Nc1ccccn1)C1CCCCC1 (centres undefined)	none (no result: TNF death inh, RBBP9 inhibitor, zVAD death inh, Wee1 degr inh, p97 ATPase inh)
N#CCSc1nnc(CNc2ccc(F)cc2)o1	none
COc1ccc(S(=O)(=O)Nc2ccccc2C(=O)NCc2cccnc2)cc1OC	none (no result: TNF death inh, RBBP9 inhibitor, zVAD death inh, Wee1 degr inh, p97 ATPase inh)
Cn1c(NC(=O)/C=C/c2ccc(Cl)c(Cl)c2)cc(=O)n(C)c1=O	none
Nc1[nH]n(-c2ccccc2)c(=O)c1N=Nc1ccc2c(c1)OCO2	Wee1 degr inh 12 | Wee1 degr conf inactive
CCOc1cccc(N(C(=O)Cc2cccs2)C(C(=O)NC2CCCCC2)c2cccn2C)c1 (centres undefined)	Wee1 degr inh 11 | Wee1 degr conf 9.6
COc1ccc(OC)c(C2=C[N+](=O)C(C)(C)C(C)(C)N2[O-])c1	none
O=C1CCC(=O)N1CNc1ccccn1	none
CN(C)c1ccc(/C=N/NC(=S)NCc2ccccc2)cc1	none
O=C(Nc1cccc(Cl)c1)Nc1ccc(Br)cc1F	Wee1 degr inh 13 | Wee1 degr conf inactive
O=C(NNc1ccc(-c2csnn2)cc1)c1cc(Cl)cc(Cl)c1	none
COc1ccc(NC(=S)N(C(C)C)C2CCN(C(C)C)CC2)cc1Cl	none (no result: TNF death inh, RBBP9 inhibitor, zVAD death inh, Wee1 degr inh, p97 ATPase inh)
Cc1ccc(N2C(=O)CCC(C(=O)O)C2c2cccs2)cc1 (centres undefined)	none (no result: TNF death inh, RBBP9 inhibitor, zVAD death inh, Wee1 degr inh, p97 ATPase inh)
CCN(CC)CCn1c(NC(=O)c2ccc(C(F)(F)F)cc2)nc2ccccc21	Wee1 degr inh 13 | Wee1 degr conf inactive
C=CCNC(=S)N1CCN(S(=O)(=O)c2ccc(C)cc2)CC1	Wee1 degr inh 17 | Wee1 degr conf inactive
NC(=O)[C@@H]1CCCN1Cc1nc(Cc2ccccc2Cl)no1	none
CCn1c(SCC(=O)N/N=C(/C)c2ccncc2)nc2ccccc21	Wee1 degr inh 15 | Wee1 degr conf inactive
COc1cccc2sc3ccc(C#CC4(N)CCCCC4)cc3c(=O)c12	none (no result: TNF death inh, RBBP9 inhibitor, zVAD death inh, Wee1 degr inh, p97 ATPase inh)
O=C(O)c1cc(N2C(=O)C3C4C=CC(C4)C3C2=O)ccc1N1CCOCC1 (centres undefined)	none
CCN(/C=N/c1sc2c(c1C#N)CCCCC2)CC	Wee1 degr inh 13 | Wee1 degr conf inactive
